According to publication PMC2606940 (The Journal of General Physiology, 2009):
Changes are numbered by the printed parent chain. Structures can show the parent of a compound that is named as a salt.

Experiments:
CLC-0 E166A mutant = molecular target: T1, CLC-0 E166A mutant (Torpedo marmorata, UniProt P21564, C212S/E166A); assay type: cell-based; details: for K1/2 (range in words): −140 mV (Fig. 10 C)
T1 sequence (P21564 1-805 E166A/C212S): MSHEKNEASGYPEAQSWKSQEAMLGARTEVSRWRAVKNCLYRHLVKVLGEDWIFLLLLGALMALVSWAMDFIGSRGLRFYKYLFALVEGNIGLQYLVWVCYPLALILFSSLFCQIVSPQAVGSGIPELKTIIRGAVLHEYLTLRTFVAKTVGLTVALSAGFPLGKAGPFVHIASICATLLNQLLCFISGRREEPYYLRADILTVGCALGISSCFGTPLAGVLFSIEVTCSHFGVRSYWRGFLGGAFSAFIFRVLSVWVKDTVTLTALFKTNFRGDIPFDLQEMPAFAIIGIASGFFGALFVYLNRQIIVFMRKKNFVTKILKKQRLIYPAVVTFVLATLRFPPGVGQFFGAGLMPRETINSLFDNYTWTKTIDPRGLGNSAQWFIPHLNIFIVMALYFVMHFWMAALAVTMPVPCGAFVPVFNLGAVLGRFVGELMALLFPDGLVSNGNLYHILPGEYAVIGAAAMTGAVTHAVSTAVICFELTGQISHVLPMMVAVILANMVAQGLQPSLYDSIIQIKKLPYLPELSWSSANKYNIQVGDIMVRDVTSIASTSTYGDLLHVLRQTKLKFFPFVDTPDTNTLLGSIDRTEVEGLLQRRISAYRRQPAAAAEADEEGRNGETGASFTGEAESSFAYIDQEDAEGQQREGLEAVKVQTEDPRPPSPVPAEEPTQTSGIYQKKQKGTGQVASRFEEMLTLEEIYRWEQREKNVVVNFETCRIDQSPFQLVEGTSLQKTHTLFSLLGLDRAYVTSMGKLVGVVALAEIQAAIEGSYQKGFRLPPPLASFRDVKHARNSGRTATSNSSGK
How it was run: (§1)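 HEK293 cells expressed C212S-background CLC-0 mutants and were recorded 1–3 d post-transfection as inside-out patches in symmetrical 130 mM NaCl, 10 mM HEPES, pH 7.4. CPA, fatty acids or alkyl sulfates flowed continuously on the cytoplasmic side. C10–C12 compounds were diluted into bath solution from 10 mM DMSO stocks. Test steps ran from +80 to −160 mV after a +80 mV prepulse. Steady-state current was normalized to the mean of pre- and post-blocker controls, and a Langmuir K1/2 was taken at each voltage from ~4–6 patches.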

CLC-0 E166Q mutant = molecular target: T2, CLC-0 E166Q mutant (Torpedo marmorata, UniProt P21564, C212S/E166Q); assay type: cell-based; details: 5 μM SDS
T2 sequence (P21564 1-805 E166Q/C212S): T1 sequence (P21564 1-805 E166A/C212S) with A166Q
How it was run: as §1

Row | Compound | K1/2 (range in words) (CLC-0 E166A mutant) | blocking affinity (in words) (CLC-0 E166A mutant) | further results
1 | CCCCCCCCCC(=O)O [decanoate] | low μM range | – | –
2 | CCCCCCCCCCCC(=O)O [dodecanoate] | low μM range | – | –
3 | CCCCCCCCCCCCOS(=O)(=O)O [SDS, dodecyl sulfate] | – | high affinity | block of current (CLC-0 E166A mutant; 5 μM SDS, −160 mV): ~50%; effect on current (CLC-0 E166Q mutant): very limited effect
4 | CS(=O)(=O)SCCS(=O)(=O)O [2-sulfonatoethyl MTS] | – | lower affinities than that observed with SDS | –
5 | CS(=O)(=O)SCCCCCS(=O)(=O)O [5-sulfonatopentyl MTS] | – | lower affinities than that observed with SDS | –
6 | CCCCCCCCO [Octanol] | – | low affinity | voltage dependence of the block (CLC-0 E166A mutant): no voltage dependence
7 | CCC(=O)O [propionate] | mM range | – | –
8 | CCCC(=O)O [butyrate] | mM range | – | –
